The record followed here is ChEMBL document CHEMBL1772969, “Synthesis, structure-activity relationship, and antimalarial activity of ureas and thioureas of 15-membered azalides” (J Med Chem, 2011).

Series [1] deals with Plasmodium falciparum. In words: Antimalarial activity against multidrug-resistant Plasmodium falciparum TM91C235 after 48 hrs by [3H]hypoxanthine incorporation assay. Format: functional, organism-based. The method, boiled down: (§1)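 [3H]hypoxanthine incorporation assay (Desjardins method, Milhous modification) with 48 h drug exposure. Compounds and controls were 2-fold diluted across 11 concentrations. IC50 was fitted by nonlinear logistic dose-response. Values are averaged where multiple results were generated, with relative errors usually <30%.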

For series [2], the system named is Plasmodium falciparum. The experiment in a line: Antimalarial activity against chloroquine/pyrimethamine-resistant Plasmodium falciparum W2 after 48 hrs by [3H]hypoxanthine incorporation assay. It is filed as functional, organism-based. In a few lines:
as §1

The next series relates to HepG2. The experiment in a line: Cytotoxicity against human HepG2 cells after 1 to 4 hrs by MTS assay. Format: cell-based. The method, boiled down: (§2)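 HepG2 and THP-1 cells grown in RPMI 1640 with 10% FBS at 37 °C, 5% CO₂, and passaged twice weekly. Compounds applied as continuous exposure. Viability read by MTS reagent, 1–4 h incubation, absorbance at 490 nm; IC₅₀ derived.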

A further series concerns THP-1. The experiment in a line: Cytotoxicity against human THP1 cells after 1 to 4 hrs by MTS assay. It is filed as cell-based. In a few lines:
as §2
For orientation: Formazan colour is commonly taken as a measure of viable cells.

Series [3] is described as follows: Half life in human liver microsomes at 1 uM by LCMS analysis. It is filed as ADME, Microsome. The method, boiled down: (§3)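 Compound at 1 μM final with 0.5 mg/mL pooled human or mouse liver microsomes, 1.3 mM NADP, 3.3 mM MgCl₂, 0.1 M PBS pH 7.4. Reaction started with 1 U/mL G6PD, shaken at 37 °C. Aliquots quenched with cold acetonitrile at 0, 10, 20, 30 and 60 min and quantified by LCMS. t₁/₂ taken from log plot of total ion chromatogram area remaining.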

Series [4] is described as follows: Half life in mouse liver microsomes at 1 uM by LCMS analysis. Format: ADME, Microsome. The method, boiled down: as §3
Series [5] has as its system Plasmodium berghei. The experiment in a line: Antiplasmodial activity against Plasmodium berghei KBG-173 infected in sc dosed mouse administered bid for 3 days. It is filed as functional. In a few lines:
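Male mice (24-30 g) were infected ip with 5 × 10⁶ P. berghei KBG-173-infected erythrocytes. Drug suspended in palm/peanut oil was given sc twice daily on days 3-5 post-infection at 160, 40 or 10 mg/kg per dose, 0.01 mL/g, in groups of 4-5. Blood films were taken day 6, then biweekly to day 31. Mice smear-negative on day 31 were counted cured. CD50 is the daily dose curing 50%.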

Series [6] deals with Plasmodium berghei. In words: Antiplasmodial activity against Plasmodium berghei KBG-173 infected in mouse assessed as mouse without parasitemia at 240 mg/kg, sc bid for 3 days measured on day 31. Format: functional, organism-based. Details: dose 240 mg/kg. In a few lines: (§4)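 P. berghei KBG-173: 5 × 10⁶ infected erythrocytes injected intraperitoneally into male mice (24–30 g); parasitemia 1.0–3.7% by day 3. Oil suspension given subcutaneously twice daily at 160, 40 or 10 mg/kg on days 3–5 postinfection (totals 960/240/60 mg/kg); 4–5 mice per group. Blood films on day 6, then biweekly to day 31; film-negative on day 31 counted as cured.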

Series [7] has as its system Plasmodium falciparum. The experiment in a line: Antimalarial activity against chloroquine-sensitive Plasmodium falciparum D6 after 48 hrs by [3H]hypoxanthine incorporation assay. Format: functional, organism-based. In a few lines: as §1
Series [8] concerns Plasmodium berghei. In words: Antiplasmodial activity against Plasmodium berghei KBG-173 infected in mouse assessed as mouse without parasitemia at 60 mg/kg, sc bid for 3 days measured on day 31. It is filed as functional, organism-based. Details: dose 60 mg/kg. The method, boiled down: as §4

Calls of active or inactive are those of the source.

One may read the IC50 as the concentration at which inhibition is half-maximal. A higher IC50 goes with weaker potency in that assay. The half-life is the time needed for the level to fall by half in the phase considered. For the compound `CC[C@H]1OC(=O)[C@H](C)[C@@H](O[C@H]2C[C@@](C)(OC)[C@@H](O)[C@H](C)O2)[C@H](C)[C@@H](O[C@@H]2O[C@H](C)C[C@H](N(C)C)[C@H]2O)[C@](C)(O)C[C@@H](C)CN(CCCN(CCC#N)C(=O)NC(C)c2cccc3ccccc23)[C@H](C)[C@@H](O)[C@]1(C)O` (stereo partly specified), the IC50 with Plasmodium falciparum [1] was 97 nM; in the series with Plasmodium falciparum [2] it was 136 nM; in the series with HepG2, 48000 nM; in the series with THP-1, 40000 nM; in the series on Plasmodium falciparum [7], 200 nM. Further, the half-life at 1 µM in series [3] and in series [4] was greater than 2 h in each case. The CD50 in the series on Plasmodium berghei [5] was found to be 510 mg/kg. Besides, the outcome with Plasmodium berghei [6] was inactive.
Regarding `CC[C@H]1OC(=O)[C@H](C)[C@@H](O[C@H]2C[C@@](C)(OC)[C@@H](O)[C@H](C)O2)[C@H](C)[C@@H](O[C@@H]2O[C@H](C)C[C@H](N(C)C)[C@H]2O)[C@](C)(O)C[C@@H](C)CN(CCCNC(=O)Nc2cccc3ccccc23)[C@H](C)[C@@H](O)[C@]1(C)O`, the IC50 in the series with Plasmodium falciparum [1] is 131 nM; in the series on Plasmodium falciparum [2] it was 173 nM; in the series with HepG2, greater than 50000 nM; in the series with THP-1, greater than 50000 nM; in the series with Plasmodium falciparum [7], 215 nM. The half-life at 1 µM in series [3] and in [4] was greater than 2 h in each case. The compound further came in with a CD50 with Plasmodium berghei [5] of 150 mg/kg.
Regarding `CC[C@H]1OC(=O)[C@H](C)[C@@H](O[C@H]2C[C@@](C)(OC)[C@@H](O)[C@H](C)O2)[C@H](C)[C@@H](O[C@@H]2O[C@H](C)C[C@H](N(C)C)[C@H]2O)[C@](C)(O)C[C@@H](C)CN(CCCN(CCC#N)C(=S)NCc2ccccc2)[C@H](C)[C@@H](O)[C@]1(C)O`, the IC50 amounted to 126 nM in the series with Plasmodium falciparum [1]; 139 nM with Plasmodium falciparum [2]; 44000 nM in the series on HepG2; 11000 nM in the series with THP-1; 204 nM in the series on Plasmodium falciparum [7]. For the same compound, the half-life at 1 µM in series [3] and in [4] was greater than 2 h throughout. This compound yielded a CD50 in the series on Plasmodium berghei [5] greater than 960 mg/kg.
On to `CC[C@H]1OC(=O)[C@H](C)[C@@H](O[C@H]2C[C@@](C)(OC)[C@@H](O)[C@H](C)O2)[C@H](C)[C@@H](O[C@@H]2O[C@H](C)C[C@H](N(C)C)[C@H]2O)[C@](C)(O)C[C@@H](C)CN(CCCNC(=S)NCCc2ccccc2)[C@H](C)[C@@H](O)[C@]1(C)O`, for which the IC50 with Plasmodium falciparum [1] is 200 nM; with Plasmodium falciparum [2] it was 167 nM; in the series on HepG2, 47000 nM; in the series on THP-1, 23000 nM; in the series with Plasmodium falciparum [7], 215 nM. Also, the half-life at 1 µM in series [3] and in series [4] was greater than 2 h each time. The compound further gave a CD50 in the series with Plasmodium berghei [5] of 780 mg/kg. Also, in the series on Plasmodium berghei [8], the outcome was inactive.
As for `CC[C@H]1OC(=O)[C@H](C)[C@@H](O[C@H]2C[C@@](C)(OC)[C@@H](O)[C@H](C)O2)[C@H](C)[C@@H](O[C@@H]2O[C@H](C)C[C@H](N(C)C)[C@H]2O)[C@](C)(O)C[C@@H](C)CN(CCCNC(=S)Nc2cccc3ccccc23)[C@H](C)[C@@H](O)[C@]1(C)O`, the half-inhibitory concentration (IC50) in the series with Plasmodium falciparum [1] stood at 131 nM; with Plasmodium falciparum [2], 155 nM; in the series with HepG2, 48000 nM; in the series on THP-1, 40000 nM; with Plasmodium falciparum [7], 116 nM. Besides, the half-life at 1 µM in series [3] and in series [4] was greater than 2 h throughout. The CD50 in the series on Plasmodium berghei [5] was 195 mg/kg.
Regarding `CC[C@H]1OC(=O)[C@H](C)[C@@H](O[C@H]2C[C@@](C)(OC)[C@@H](O)[C@H](C)O2)[C@H](C)[C@@H](O[C@@H]2O[C@H](C)C[C@H](N(C)C)[C@H]2O)[C@](C)(O)C[C@@H](C)CN(CCNC(=S)NCCCc2ccccc2)[C@H](C)[C@@H](O)[C@]1(C)O`, the IC50 with Plasmodium falciparum [1] amounted to 82 nM; in the series on Plasmodium falciparum [2], 52 nM; in the series with HepG2, 8000 nM; with THP-1, 5000 nM; with Plasmodium falciparum [7], 182 nM. Besides, the half-life at 1 µM in [3] and in series [4] was greater than 2 h throughout.
As to `CC[C@H]1OC(=O)[C@H](C)[C@@H](O[C@H]2C[C@@](C)(OC)[C@@H](O)[C@H](C)O2)[C@H](C)[C@@H](O[C@@H]2O[C@H](C)C[C@H](N(C)C)[C@H]2O)[C@](C)(O)C[C@@H](C)CN(CCNC(=S)Nc2ccccc2)[C@H](C)[C@@H](O)[C@]1(C)O`, the 50% inhibitory concentration (IC50) in the series on Plasmodium falciparum [1] is 113 nM; with Plasmodium falciparum [2] it was 443 nM; in the series with HepG2 it was 48000 nM; in the series on THP-1, 16000 nM; in the series with Plasmodium falciparum [7] it was 183 nM. Besides, the half-life at 1 µM in series [3] and in series [4] was greater than 2 h throughout.
For the compound `CC[C@H]1OC(=O)[C@H](C)[C@@H](O[C@H]2C[C@@](C)(OC)[C@@H](O)[C@H](C)O2)[C@H](C)[C@@H](O[C@@H]2O[C@H](C)C[C@H](N(C)C)[C@H]2O)[C@](C)(O)C[C@@H](C)CN(CCNC(=O)NCCc2ccccc2)[C@H](C)[C@@H](O)[C@]1(C)O`, the half-inhibitory concentration (IC50) in the series with Plasmodium falciparum [1] is 243 nM; with Plasmodium falciparum [2] it was 105 nM; in the series on HepG2, greater than 50000 nM; in the series on THP-1, 45000 nM; in the series with Plasmodium falciparum [7] it was 546 nM. The half-life at 1 µM in series [3] and in series [4] was greater than 2 h each time.
For `CC[C@H]1OC(=O)[C@H](C)[C@@H](O[C@H]2C[C@@](C)(OC)[C@@H](O)[C@H](C)O2)[C@H](C)[C@@H](O[C@@H]2O[C@H](C)C[C@H](N(C)C)[C@H]2O)[C@](C)(O)C[C@@H](C)CN(CCN(CCC#N)C(=S)NCCc2ccccc2)[C@H](C)[C@@H](O)[C@]1(C)O`, the half-inhibitory concentration (IC50) in the series on Plasmodium falciparum [1] is 369 nM; with Plasmodium falciparum [2], 64 nM; in the series with HepG2 it was 7000 nM; in the series with THP-1 it was 6000 nM; with Plasmodium falciparum [7], 295 nM. The half-life at 1 µM in series [3] and in series [4] was greater than 2 h in each case.
As for `CC[C@H]1OC(=O)[C@H](C)[C@@H](O[C@H]2C[C@@](C)(OC)[C@@H](O)[C@H](C)O2)[C@H](C)[C@@H](O[C@@H]2O[C@H](C)C[C@H](N(C)C)[C@H]2O)[C@](C)(O)C[C@@H](C)CN(CCNC(=S)NCCc2ccccc2)[C@H](C)[C@@H](O)[C@]1(C)O`, the IC50 in the series on Plasmodium falciparum [1] was found to be 128 nM; in the series on Plasmodium falciparum [2] it was 102 nM; in the series on HepG2, 9000 nM; with THP-1 it was 4000 nM; in the series on Plasmodium falciparum [7], 203 nM. Moreover, the half-life at 1 µM in [3] and in series [4] was greater than 2 h throughout.
Regarding `CC[C@H]1OC(=O)[C@H](C)[C@@H](O[C@H]2C[C@@](C)(OC)[C@@H](O)[C@H](C)O2)[C@H](C)[C@@H](O[C@@H]2O[C@H](C)C[C@H](N(C)C)[C@H]2O)[C@](C)(O)C[C@@H](C)CN(CCN(CCC#N)C(=O)Nc2ccc3ccccc3c2)[C@H](C)[C@@H](O)[C@]1(C)O`, the 50% inhibitory concentration (IC50) amounted to 224 nM in the series with Plasmodium falciparum [1]; 125 nM in the series on Plasmodium falciparum [2]; 11000 nM in the series with HepG2; 13000 nM in the series with THP-1; 525 nM with Plasmodium falciparum [7]. Besides, the half-life at 1 µM in series [3] and in series [4] was greater than 2 h each time.
For the compound `CC[C@H]1OC(=O)[C@H](C)[C@@H](O[C@H]2C[C@@](C)(OC)[C@@H](O)[C@H](C)O2)[C@H](C)[C@@H](O[C@@H]2O[C@H](C)C[C@H](N(C)C)[C@H]2O)[C@](C)(O)C[C@@H](C)CN(CCNC(=O)NC(C)c2cccc3ccccc23)[C@H](C)[C@@H](O)[C@]1(C)O` (stereo partly specified), the IC50 turned out to be 46 nM with Plasmodium falciparum [1]; 33 nM in the series with Plasmodium falciparum [2]; 10000 nM in the series with HepG2; 8000 nM in the series with THP-1; 179 nM with Plasmodium falciparum [7]. The half-life at 1 µM in [3] and in series [4] was greater than 2 h each time.
